In publication PMC10209341 (Heliyon, 2023):
Where two headings read alike, the source gives them in different places.

Legend:
HCT116 xenograft [1] = assay: HCT116 xenograft, initial tumor model; type: in vivo, Balb/c nude mice
Procedure, shortened: (§1)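 Female Balb/c nude mice, 6–8 weeks old. HCT116 cells (5 × 10^6 in 100 μL PBS) injected s.c. into the right flank. All given orally once daily. Tumour volume (0.5 × a × b²) measured every three days.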

LO2 cells [2] = assay: Microscopy imaging of cell morphology; type: cell-based; conditions: 48 h
Procedure, shortened: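 LO2 cells exposed 48 h to test compound or reference drug and imaged by microscopy. Scored features were apoptotic bodies and ballooned cell membranes typical of pyroptosis.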

Sub-acute toxicity study = type: in vivo, C57BL/6 mice; conditions: for body weight / deaths during the study: 25 days; for deaths during the study: female C57BL/6 mice
Procedure, shortened: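 Female C57BL/6 mice dosed orally for 25 days with vehicle, test compound 100 mg/kg or reference drug 40 mg/kg. Body weight and survival followed. Livers imaged and H&E stained. Plasma BUN, CREA, GLB, UREAL, ALP, AST and ALT measured (n = 3).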

Hep3B2.1-7 xenograft = assay: Hep3B2.1-7 hepatoma xenograft model; type: in vivo, Balb/c nude mice; conditions: Hep3B2.1-7 model; for growth inhibition rate: terminated day 15
Procedure, shortened: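 Female Balb/c nude mice, 6–8 weeks old, carrying s.c. Hep3B2.1-7 xenografts. Tumours established as for the HCT116 initial model (~150 mm3). Tumour volume (0.5 × a × b²) measured every three days and body weight monitored. At the end, mice sacrificed under anaesthesia and major organs taken for H&E.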

HepG2 xenograft = assay: HepG2 hepatoma xenograft model; type: in vivo, Balb/c nude mice
Procedure, shortened: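 Female Balb/c nude mice, 6–8 weeks old, carrying s.c. HepG2 xenografts. Tumours established as for the HCT116 initial model (~150 mm3). Groups: vehicle, test compound 50 mg/kg, reference drug 30 mg/kg; n = 5. Tumour volume (0.5 × a × b²) measured every three days and body weight followed. At the end of treatment, organs taken for H&E.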

LO2 cells [3] = assay: MTT assay in normal liver cells LO2; type: cell-based; conditions: Homo sapiens, L02, 72 h, read-out: IC50, viability of normal liver cells LO2
[4] = test system: HCT116, HepG2 and Hep3B2.1-7 cells; assay: Cellular ROS level by flow cytometry; type: cell-based; conditions: 48 h, DCFH-DA
Procedure, shortened: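 Cells seeded at 3 × 10^4 per well in 6-well plates and grown 24 h, then exposed 48 h to graded concentrations of test compound or reference drug. Intracellular ROS stained with DCFH-DA (ROS assay kit), read by flow cytometry and quantified. DCFH-DA-stained HCT116 cells were also viewed by inverted fluorescence microscopy.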

[5] = test system: N-GSDME and cleaved-caspase3 in HCT116, Hep3B2.1-7 and HepG2 cells; assay: Western blot of pyroptosis-related proteins; type: cell-based; conditions: 48 h
Procedure, shortened: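 HCT116, Hep3B2.1-7 and HepG2 cells treated 48 h with graded concentrations of test compound or reference drug, then lysed in RIPA. 100 μg protein run on 10% SDS-PAGE and blotted to nitrocellulose. Probed for GSDME, N-GSDME, caspase-3 and cleaved caspase-3, with ECL detection. Bands quantified as ratio to GAPDH; three independent experiments.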

HCT116 xenograft [6] = assay: HCT116 xenograft, medium-term tumor model; type: in vivo, Balb/c nude mice; conditions: for tumor inhibitory rate: medium-term HCT116 model
Procedure, shortened: as §1

HCT116 cells = assay: Rescue of Lenvatinib-induced pyroptosis in pretreated HCT116 cells; type: cell-based; conditions: then stimulated with Lenvatinib
HUVECs [7] = assay: MTT assay in HUVECs; type: cell-based; conditions: Homo sapiens, HUVEC, 48 h
HUVECs [8] = assay: Transwell invasion assay of HUVECs; type: cell-based; conditions: 1.25 μM, 24 h
Procedure, shortened: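 HUVECs (4 × 10^4) in growth-factor-free ECM medium went into Matrigel-coated transwell upper chambers; the lower chamber held ECM with growth factors. Test compound (1.25 μM) or DMSO was added to the upper cells for 24 h. Non-invading cells were scraped off, and invaded cells were fixed in 4% paraformaldehyde, stained with crystal violet and photographed. Values are mean ± SD, n = 3.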

HUVECs [9] = assay: Wound healing; type: cell-based; conditions: 1.25 μM, 24 h
Procedure, shortened: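 HUVEC monolayers in 6-well plates were scratch-wounded, washed with PBS and treated with test compound (1.25 μM). Wounds were photographed under a microscope after 24 h. Values are mean ± SD from three independent experiments.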

VEGF165-induced HUVECs = assay: EdU incorporation assay in HUVECs; type: cell-based
Procedure, shortened: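 HUVECs were kept in medium with 10% FBS at 37 °C and 5% CO2, then plated at 1 × 10^4 cells/well in 96-well plates. Cells received a range of test-compound concentrations or solvent control and were stained with an EdU proliferation kit plus Hoechst 33342. Under a fluorescence microscope, the read-out was the ratio of EdU-positive to Hoechst-positive cells. Values are mean ± SD from three independent experiments.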

STAT3 phosphorylation = assay: Western blot of VEGF-induced phosphorylation in HUVECs; type: cell-based; conditions: 1.0 μM
Procedure, shortened: (§2)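 HUVEC lysates made in RIPA buffer and protein measured by BCA. 100 μg protein run on 10% SDS-PAGE and transferred to nitrocellulose. Membranes blocked 2 h in TBST with 5% milk, then primary antibody overnight at 4 °C and secondary 1 h at room temperature. Bands detected by ECL.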

HUVECs [10] = assay: HUVEC tube formation assay; type: cell-based; conditions: 3 μM, 6 h
Procedure, shortened: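 Wells were pre-chilled, coated with Matrigel and polymerised at 37 °C for 1 h. HUVECs in ECM medium were seeded on the Matrigel at 2 × 10^4 cells/well together with test compound (3 μM). After 6 h, tube formation was observed by microscopy. Values are mean ± SD from three independent experiments.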

ERK phosphorylation = assay: Western blot of VEGF-induced phosphorylation in HUVECs; type: cell-based; conditions: 0.3 μM
Procedure, shortened: as §2

VEGFR1 = VEGFR1 (Homo sapiens, UniProt P17948); assay: Kinase inhibition assay; type: biochemical
VEGFR1, sequence (P17948 27-1338): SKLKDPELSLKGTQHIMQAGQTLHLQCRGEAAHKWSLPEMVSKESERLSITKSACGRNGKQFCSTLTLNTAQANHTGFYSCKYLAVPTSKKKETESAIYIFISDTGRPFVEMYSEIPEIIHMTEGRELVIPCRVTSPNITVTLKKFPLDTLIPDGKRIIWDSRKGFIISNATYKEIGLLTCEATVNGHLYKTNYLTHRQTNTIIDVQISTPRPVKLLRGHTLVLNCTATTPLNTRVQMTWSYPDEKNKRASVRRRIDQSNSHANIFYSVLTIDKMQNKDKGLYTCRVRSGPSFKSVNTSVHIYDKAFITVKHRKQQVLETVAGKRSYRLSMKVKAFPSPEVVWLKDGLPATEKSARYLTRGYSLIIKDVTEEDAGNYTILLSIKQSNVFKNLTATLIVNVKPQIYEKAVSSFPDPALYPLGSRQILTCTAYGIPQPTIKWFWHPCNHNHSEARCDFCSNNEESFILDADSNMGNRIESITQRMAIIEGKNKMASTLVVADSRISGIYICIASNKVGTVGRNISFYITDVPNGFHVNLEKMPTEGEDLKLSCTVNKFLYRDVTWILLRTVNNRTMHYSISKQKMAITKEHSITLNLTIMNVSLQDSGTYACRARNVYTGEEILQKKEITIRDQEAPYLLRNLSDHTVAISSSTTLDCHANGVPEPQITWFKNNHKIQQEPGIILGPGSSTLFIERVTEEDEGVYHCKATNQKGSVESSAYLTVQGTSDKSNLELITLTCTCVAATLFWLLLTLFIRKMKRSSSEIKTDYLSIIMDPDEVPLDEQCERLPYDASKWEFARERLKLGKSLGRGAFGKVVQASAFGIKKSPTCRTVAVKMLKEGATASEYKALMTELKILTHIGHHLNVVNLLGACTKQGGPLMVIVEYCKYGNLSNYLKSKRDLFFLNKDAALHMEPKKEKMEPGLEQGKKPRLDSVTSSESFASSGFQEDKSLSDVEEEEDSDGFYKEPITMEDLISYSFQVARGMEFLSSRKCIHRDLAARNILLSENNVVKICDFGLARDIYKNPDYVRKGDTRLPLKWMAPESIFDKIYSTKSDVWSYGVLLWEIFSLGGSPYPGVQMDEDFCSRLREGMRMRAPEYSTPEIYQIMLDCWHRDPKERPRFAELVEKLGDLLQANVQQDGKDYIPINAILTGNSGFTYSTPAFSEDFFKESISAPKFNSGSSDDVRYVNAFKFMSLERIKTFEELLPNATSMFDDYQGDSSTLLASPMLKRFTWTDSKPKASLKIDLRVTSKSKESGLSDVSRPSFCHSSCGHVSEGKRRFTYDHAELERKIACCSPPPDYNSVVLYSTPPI
Procedure, shortened: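 Kinase activity tested by a contract provider over a gradient of test-compound concentrations. IC50 derived by fitting the concentration–response data.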

tumor tissues = assay: Immunohistochemistry of xenograft tumor tissues; type: in vivo, Balb/c nude mice; conditions: vs controls
Procedure, shortened: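 At the end of xenograft treatment, mice sacrificed under anaesthesia and tumours excised. Tumour sections stained by immunohistochemistry for Ki67 (proliferation) and CD31 (microvessels), plus TUNEL for apoptotic cells. Imaged at ×20.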

VEGFR2 phosphorylation = assay: Western blot of VEGF-induced phosphorylation in HUVECs; type: cell-based; conditions: 3.3 μM
Procedure, shortened: as §2

[11] = test system: HepG2, Hepa3B2.1-7 and HCT116 cells; assay: MTT and crystal violet; type: cell-based; conditions: MTT and crystal violet staining, time- and dose-dependent
Procedure, shortened: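 MTT: cells (2–5 × 10^3 per well) attached 24 h, then given graded concentrations of test compound (in DMSO): 6 days for liver cancer lines, 3 days for HCT116, and various times. MTT (5 mg/mL) added for 4 h; formazan dissolved in DMSO and absorbance read at 570 nm. Colony assay: 1.5 × 10^3 cells per well treated 10 days, fixed in 4% PFA 20 min, stained with 0.5% crystal violet 10 min, counted. Three independent experiments.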

VEGFR3 = VEGFR3 (Homo sapiens, UniProt P35916); assay: Kinase inhibition assay; type: biochemical
VEGFR3, sequence (P35916 25-1363): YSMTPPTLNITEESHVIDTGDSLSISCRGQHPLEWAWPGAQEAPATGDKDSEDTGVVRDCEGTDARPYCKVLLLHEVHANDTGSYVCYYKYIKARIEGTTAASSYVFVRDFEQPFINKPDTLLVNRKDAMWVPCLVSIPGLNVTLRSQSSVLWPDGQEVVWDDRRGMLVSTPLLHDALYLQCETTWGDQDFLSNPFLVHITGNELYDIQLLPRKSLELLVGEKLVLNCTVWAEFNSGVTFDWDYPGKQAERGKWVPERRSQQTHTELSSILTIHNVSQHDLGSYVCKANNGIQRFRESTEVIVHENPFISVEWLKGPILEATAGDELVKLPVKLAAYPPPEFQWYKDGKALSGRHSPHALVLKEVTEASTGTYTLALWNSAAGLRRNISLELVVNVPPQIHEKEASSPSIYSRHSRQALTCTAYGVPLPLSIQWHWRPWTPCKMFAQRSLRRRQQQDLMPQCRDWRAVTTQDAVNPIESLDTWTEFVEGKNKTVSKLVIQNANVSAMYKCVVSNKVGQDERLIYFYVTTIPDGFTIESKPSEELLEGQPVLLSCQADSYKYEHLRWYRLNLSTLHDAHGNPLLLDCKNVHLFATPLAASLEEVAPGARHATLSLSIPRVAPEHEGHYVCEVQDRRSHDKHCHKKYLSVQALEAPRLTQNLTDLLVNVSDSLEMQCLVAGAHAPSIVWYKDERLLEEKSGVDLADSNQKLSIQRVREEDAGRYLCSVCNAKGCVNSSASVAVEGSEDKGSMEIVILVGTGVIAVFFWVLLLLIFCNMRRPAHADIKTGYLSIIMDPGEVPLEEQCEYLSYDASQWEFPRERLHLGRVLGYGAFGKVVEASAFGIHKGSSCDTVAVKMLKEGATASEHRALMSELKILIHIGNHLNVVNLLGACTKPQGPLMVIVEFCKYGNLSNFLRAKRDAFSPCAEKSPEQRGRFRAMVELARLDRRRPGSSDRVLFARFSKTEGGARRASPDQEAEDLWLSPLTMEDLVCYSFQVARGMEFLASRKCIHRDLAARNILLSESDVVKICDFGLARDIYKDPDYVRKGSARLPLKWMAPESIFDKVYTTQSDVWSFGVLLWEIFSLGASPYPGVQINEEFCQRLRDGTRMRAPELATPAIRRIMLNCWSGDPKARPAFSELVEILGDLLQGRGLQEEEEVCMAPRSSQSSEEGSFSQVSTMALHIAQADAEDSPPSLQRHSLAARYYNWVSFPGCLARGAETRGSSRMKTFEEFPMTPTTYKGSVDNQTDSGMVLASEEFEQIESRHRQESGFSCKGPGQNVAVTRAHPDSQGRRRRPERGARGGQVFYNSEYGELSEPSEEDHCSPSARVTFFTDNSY
Procedure, shortened: (§3)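 Run by an outside contract provider as part of a panel covering VEGFR1-3, FGFR1-4 and PDGFR. Test compound was tested across a gradient of concentrations, and IC50 was calculated from the resulting concentration-response data.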

VEGFR2 = VEGFR2 (Homo sapiens, UniProt P35968); assay: Kinase inhibition assay; type: biochemical
VEGFR2, sequence (P35968 20-1356): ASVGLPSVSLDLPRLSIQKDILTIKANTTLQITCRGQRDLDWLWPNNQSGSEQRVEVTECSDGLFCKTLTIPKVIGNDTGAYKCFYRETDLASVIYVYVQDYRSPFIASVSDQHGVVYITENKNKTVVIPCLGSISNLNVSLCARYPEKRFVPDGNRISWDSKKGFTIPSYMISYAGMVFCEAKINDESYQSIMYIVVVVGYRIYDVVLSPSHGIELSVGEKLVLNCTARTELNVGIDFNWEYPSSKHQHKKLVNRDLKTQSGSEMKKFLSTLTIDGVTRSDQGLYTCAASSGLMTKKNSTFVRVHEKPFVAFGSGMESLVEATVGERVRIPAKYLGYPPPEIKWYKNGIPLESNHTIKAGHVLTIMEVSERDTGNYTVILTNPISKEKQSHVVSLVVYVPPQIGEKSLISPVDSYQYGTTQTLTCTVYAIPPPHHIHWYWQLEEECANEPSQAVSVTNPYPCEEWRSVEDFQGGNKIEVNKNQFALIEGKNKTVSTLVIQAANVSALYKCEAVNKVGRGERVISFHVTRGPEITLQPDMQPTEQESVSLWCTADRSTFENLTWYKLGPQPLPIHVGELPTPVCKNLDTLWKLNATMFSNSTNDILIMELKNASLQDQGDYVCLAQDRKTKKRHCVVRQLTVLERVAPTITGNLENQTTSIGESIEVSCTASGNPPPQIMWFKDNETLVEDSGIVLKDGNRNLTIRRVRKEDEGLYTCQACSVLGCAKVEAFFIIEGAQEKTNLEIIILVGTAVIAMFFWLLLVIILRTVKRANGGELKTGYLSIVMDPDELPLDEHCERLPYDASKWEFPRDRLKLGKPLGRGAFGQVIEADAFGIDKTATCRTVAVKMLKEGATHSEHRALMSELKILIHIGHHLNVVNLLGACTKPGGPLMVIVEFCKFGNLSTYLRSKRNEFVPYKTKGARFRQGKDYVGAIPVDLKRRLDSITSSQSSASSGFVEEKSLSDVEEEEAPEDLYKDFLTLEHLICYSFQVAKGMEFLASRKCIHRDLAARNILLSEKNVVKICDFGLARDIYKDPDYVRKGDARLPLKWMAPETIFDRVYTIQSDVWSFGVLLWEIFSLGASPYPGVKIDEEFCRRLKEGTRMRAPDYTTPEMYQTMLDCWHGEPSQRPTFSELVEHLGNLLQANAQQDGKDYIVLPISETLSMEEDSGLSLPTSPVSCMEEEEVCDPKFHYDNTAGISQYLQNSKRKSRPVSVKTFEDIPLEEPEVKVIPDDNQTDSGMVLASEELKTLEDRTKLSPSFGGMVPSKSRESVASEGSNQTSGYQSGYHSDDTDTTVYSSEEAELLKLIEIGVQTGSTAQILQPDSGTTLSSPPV
Procedure, shortened: as §3

[12] = test system: transgenic zebrafish embryos; assay: Angiogenesis in flk:eGFP transgenic zebrafish; type: in vivo; conditions: 3 μM, 16 h

## COc1cc2nccc(Oc3ccc(NC(=O)NC4CC4)c(Cl)c3)c2cc1C(N)=O [Lenvatinib, reference compound]
HCT116 xenograft [1]; 5 mg/kg
  body weight: lower body weights than ZLF-095-treated group
HCT116 xenograft [1]; 5 mg/kg oral once daily
  tumor inhibitory rate: 76.8%
LO2 cells [2]
  cell morphology (pyroptosis): large bubbles bulging from the cell membrane
Sub-acute toxicity study; 40 mg/kg oral
  levels of ALP: notably increased
  levels of AST and ALT: decreased
  liver images and H&E: focal necrosis and significant inflammatory cell infiltration
  body weight: obvious body weight loss
  deaths during the study: 5/5
Hep3B2.1-7 xenograft; 30 mg/kg, day 15
  body weight: sustained weight loss
Hep3B2.1-7 xenograft; 30 mg/kg
  growth inhibition rate: 78.1%
HepG2 xenograft; 30 mg/kg, after 16 days
  body weight / lethality: marked loss of body weight led to death in mice
LO2 cells [3]
  IC50: 14 µM
[4]
  intracellular ROS levels: significantly increased
[5]
  cleaved-caspase3 / caspase3 activation: obviously up‐regulated
  expression of N-GSDME: obviously up‐regulated
HCT116 xenograft [6]; medium-term (metaphase) HCT116 model, 5 mg/kg
  body weight: lower body weights than ZLF-095-treated group
HCT116 xenograft [6]; 5 mg/kg oral once daily
  tumor inhibitory rate: 66.5%

## CC(=O)N[C@@H](CS)C(=O)O [NAC]
HCT116 cells
  effect on Lenvatinib-induced cell swelling / pyroptosis: rescue Lenvatinib-induced pyroptosis

## COC(=O)CC[C@H](NC(=O)[C@H](CC(=O)OC)NC(=O)OCc1ccccc1)C(=O)N[C@H](C(=O)N[C@@H](CC(=O)OC)C(=O)CF)C(C)C [Z-DEVD-FMK]
HCT116 cells
  effect on Lenvatinib-induced cell swelling / pyroptosis: abolished

## COCCOCCOc1cc2nccc(Oc3ccc(NC(=O)NC4CC4)c(Cl)c3)c2cc1C(N)=O [ZLF-095, 4-(3-chloro-4-(3-cyclopropylureido)phenoxy)-7-(2-(2-methoxyethoxy)ethoxy)qui noline-6-carboxamide]
HCT116 xenograft [1]; 5 mg/kg oral once daily
  tumor inhibitory rate: 72.7%
HCT116 xenograft [1]; 15 mg/kg oral once daily
  tumor inhibitory rate: 83.9%
HUVECs [7]; read-out: IC50, viability of VEGF165-induced HUVECs
  IC50: 1.77 µM
HUVECs [7]; read-out: IC50, viability of untreated HUVECs
  IC50: 10.1 µM
LO2 cells [2]
  cell morphology (pyroptosis): no such change was seen
HUVECs [8]
  invasion of HUVECs (transwell): significantly inhibited the invasion of HUVECs, similar to Lenvatinib
HUVECs [9]
  migration of HUVECs (wound healing): inhibited the migration of HUVECs slightly better than Lenvatinib
Sub-acute toxicity study; 100 mg/kg oral
  liver images and H&E: no visible abnormalities in the liver
  serum levels of BUN, CREA, GLB, UREAL, ALP, AST and ALT: No aberrant serum levels
  deaths during the study: none
Sub-acute toxicity study; 100 mg/kg oral, vs vehicle
  body weight: no significant changes in body weight
VEGF165-induced HUVECs
  cell proliferation (EdU): reduced cell proliferation in VEGF165-induced HUVECs in a dose-dependent manner
STAT3 phosphorylation
  STAT3 phosphorylation: significantly inhibited
HUVECs [10]
  capillary tube formation of HUVECs: inhibited capillary tube formation of HUVECs
ERK phosphorylation
  ERK phosphorylation: significantly inhibited
VEGFR1
  IC50: 2 nM
Tumor tissues; immunohistochemistry
  expression of Ki67 in tumor tissues: significantly decreased
Tumor tissues
  micro-vessel density of tumors (CD31): markedly decreased
  number of apoptotic cells in tumor tissues (TUNEL): increased
VEGFR2 phosphorylation
  phosphorylation of VEGFR2 induced by 50 ng/mL VEGF-165: obviously suppressed
[11]
  proliferation of HepG2, Hepa3B2.1-7 and HCT116 cells: significantly inhibited
Hep3B2.1-7 xenograft; 30 mg/kg
  growth inhibition rate: 66.6%
Hep3B2.1-7 xenograft; 80 mg/kg
  growth inhibition rate: 81.5%
Hep3B2.1-7 xenograft; dose levels up to 80 mg/kg
  gross abnormalities: no gross abnormalities were observed
VEGFR3
  IC50: 0.7 nM
HepG2 xenograft; 50 mg/kg, 25 days
  body weight: no influence on the weight
  suppression of cancer growth: 75.2%
VEGFR2
  IC50: 5 nM
[12]
  formation of intersegmental vessels (ISV): significantly suppressed the formation of intersegmental vessels (ISV), similar to Lenvatinib
[5]
  cleaved-caspase3 / caspase3 activation: increased caspase3 activation
  expression of N-GSDME: had no effect
HCT116 xenograft [6]; 5 mg/kg oral once daily
  tumor inhibitory rate: 60.7%
HCT116 xenograft [6]; 15 mg/kg oral once daily
  tumor inhibitory rate: 72.5%
